Experiments:
[1] = molecular target: T1, Bifunctional dihydrofolate reductase-thymidylate synthase (Toxoplasma gondii) (UniProt Q07422); assay: Inhibition of Toxoplasma gondii DHFR by continuous spectrophotometric assay
T1 sequence (whole entry): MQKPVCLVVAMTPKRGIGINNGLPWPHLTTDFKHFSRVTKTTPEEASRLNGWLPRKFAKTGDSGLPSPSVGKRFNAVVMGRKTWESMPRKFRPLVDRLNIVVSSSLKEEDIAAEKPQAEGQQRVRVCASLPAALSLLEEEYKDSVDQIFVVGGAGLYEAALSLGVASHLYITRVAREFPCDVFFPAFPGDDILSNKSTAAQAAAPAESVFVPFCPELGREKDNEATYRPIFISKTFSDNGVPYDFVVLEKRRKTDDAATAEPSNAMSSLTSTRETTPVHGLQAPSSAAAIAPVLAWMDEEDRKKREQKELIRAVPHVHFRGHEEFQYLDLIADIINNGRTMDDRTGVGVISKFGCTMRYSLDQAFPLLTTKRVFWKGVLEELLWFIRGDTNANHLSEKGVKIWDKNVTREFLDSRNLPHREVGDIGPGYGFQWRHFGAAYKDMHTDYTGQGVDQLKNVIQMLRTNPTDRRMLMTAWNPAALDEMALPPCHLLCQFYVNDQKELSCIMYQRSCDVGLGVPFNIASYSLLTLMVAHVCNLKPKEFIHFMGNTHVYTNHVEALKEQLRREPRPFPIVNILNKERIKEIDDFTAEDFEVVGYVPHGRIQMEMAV
In short: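 Toxoplasma gondii DHFR was assayed continuously by spectrophotometry, following NADPH oxidation at 340 at 37 °C with saturating substrate and cofactor, in triplicate. […]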

[2] = molecular target: T2, Dihydrofolate reductase (Pneumocystis carinii) (UniProt P16184); assay: Inhibition of Pneumocystis carinii DHFR at IC50 by continuous spectrophotometric assay
T2 sequence (whole entry): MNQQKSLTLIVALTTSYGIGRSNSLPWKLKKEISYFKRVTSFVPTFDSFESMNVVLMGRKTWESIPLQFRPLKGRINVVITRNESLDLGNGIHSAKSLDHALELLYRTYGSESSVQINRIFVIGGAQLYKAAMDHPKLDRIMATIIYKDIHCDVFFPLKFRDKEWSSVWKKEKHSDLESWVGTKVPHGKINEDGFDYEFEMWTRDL
In short: (§1)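 Continuous spectrophotometric assay of pathogen (pc, tg, ma) or rat liver DHFR. NADPH oxidation was followed at 340, at 37 °C, with substrate and cofactor both saturating. […]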

[3] = molecular target: T1, Bifunctional dihydrofolate reductase-thymidylate synthase (Toxoplasma gondii); assay: Inhibition of Toxoplasma gondii DHFR at IC50 by continuous spectrophotometric assay; parameters: concentration or dose not given beside the values; in short: as §1
[4] = molecular target: T3, Dihydrofolate reductase (Mycobacterium avium) (UniProt O30463); assay: Inhibition of Mycobacterium avium DHFR at IC50 by continuous spectrophotometric assay; in short: as §1
T3 sequence (whole entry): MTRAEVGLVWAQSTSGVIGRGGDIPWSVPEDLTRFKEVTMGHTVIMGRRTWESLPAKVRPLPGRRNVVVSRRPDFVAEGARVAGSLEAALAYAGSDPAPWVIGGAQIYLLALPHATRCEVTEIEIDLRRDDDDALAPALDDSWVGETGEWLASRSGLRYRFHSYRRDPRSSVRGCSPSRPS

[5] = molecular target: T4, Dihydrofolate reductase (Rattus norvegicus) (UniProt Q920D2); assay: Inhibition of rat liver DHFR at IC50 by continuous spectrophotometric assay; in short: as §1
T4 sequence (whole entry): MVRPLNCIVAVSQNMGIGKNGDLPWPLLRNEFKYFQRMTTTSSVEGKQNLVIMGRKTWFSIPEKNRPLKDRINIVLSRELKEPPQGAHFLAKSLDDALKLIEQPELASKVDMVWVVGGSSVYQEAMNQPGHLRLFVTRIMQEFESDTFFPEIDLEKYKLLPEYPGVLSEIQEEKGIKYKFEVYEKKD

[6] = Selectivity ratio of IC50 for rat liver DHFR to IC50 for Pneumocystis carinii DHFR
In short: (§2)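 The ratio is rat liver DHFR IC50 divided by pathogen DHFR IC50. Both IC50s come from triplicate continuous spectrophotometric assays following NADPH oxidation at 37 °C, with substrate and cofactor saturating.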

[7] = Selectivity ratio of IC50 for rat liver DHFR to IC50 for Toxoplasma gondii DHFR; in short: as §2
[8] = Selectivity ratio of IC50 for rat liver DHFR to IC50 for Mycobacterium avium DHFR; in short: as §2

| Compound | inhibition [2] [%] | inhibition [4] [%] | inhibition [5] [%] | IC50 selectivity ratio (rat liver / P. carinii DHFR) [6] | Ratio IC50 [8] | Activity [1] [µM] | inhibition [3] [%] | Ratio IC50 [7] |
| --- | --- | --- | --- | --- | --- | --- | --- | --- |
| Nc1nc(N)nc(CN2c3ccccc3Sc3ccccc32)n1 |  | 4 | 16 |  |  | 143 | 15 |  |
| Nc1ncc(CN2c3ccccc3C=Cc3ccccc32)c(N)n1 |  |  | 15 | > 5 | > 20 | 8.07 |  | > 16 |
| Nc1ncc(CNc2cccc3ccccc23)c(N)n1 |  | 9 |  | 0.85 |  | 22.1 |  | 5.78 |
| Nc1ncc(CN2c3ccccc3CCc3ccccc32)c(N)n1 |  |  |  | 1.89 | 14.4 | 0.14 |  | 11.5 |
| Nc1nc(N)nc(CN2c3ccccc3Sc3ccc(Cl)cc32)n1 |  | 5 | 8 |  |  | 397 |  |  |
| Nc1ncc(CSc2nc3ccccc3o2)c(N)n1 |  |  |  | 14.5 | 22.5 | 160 |  | 3.25 |
| Nc1nc(N)c2nc(CN3c4ccccc4C=Cc4ccccc43)cnc2n1 |  |  |  |  | 367 | 0.043 |  | 102 |
| Nc1nc(N)nc(CN2c3ccccc3CCc3ccccc32)n1 |  | 9 | 0 |  |  | 140 | 10 |  |

Further lines, with some results ahead:

| inhibition [2] [%] | inhibition [4] [%] | inhibition [5] [%] | IC50 selectivity ratio (rat liver / P. carinii DHFR) [6] | Ratio IC50 [8] | Compound | Activity [1] [µM] | inhibition [3] [%] | Ratio IC50 [7] |
| --- | --- | --- | --- | --- | --- | --- | --- | --- |
| 2 | 4 | 0 |  |  | Cc1ccc(COc2ccc(C(=O)/C=C/c3cnc(N)nc3N)cc2)cc1 | 117 | 10 |  |
|  |  |  | 4.79 | 209 | CN(Cc1cnc(N)nc1N)c1cccc2ccccc12 | 3.49 |  | 52.7 |
|  | 15 | 0 | > 15.7 |  | Nc1ncc(COS(=O)(=O)c2ccc3ccccc3c2)c(N)n1 | 124 | 13 |  |
|  | 0 | 0 |  |  | COc1ccc(NCc2cnc(N)nc2N)cc1 | 44 | 7 |  |
| 4 | 14 |  |  |  | COc1ccc(C(=O)/C=C/c2cnc(N)nc2N)cc1 | 151 | 15 |  |
|  |  | 39 |  | > 51.4 | Nc1cc(OCCN2c3ccccc3C=Cc3ccccc32)nc(N)n1 | 3.35 |  | > 35.8 |
|  |  |  | 0.43 | 0.21 | Nc1nc(N)c2cc(COC(=O)c3c4ccccc4cc4ccccc34)ccc2n1 | 0.67 |  | 0.31 |
| 0 | 12 | 12 |  |  | COc1cc(COc2cc(N)nc(N)n2)cc(OC)c1OC | 145 | 10 |  |

From ChEMBL document CHEMBL1157930, “Design, synthesis, biological evaluation and computational investigation of novel inhibitors of dihydrofolate reductase of opportunistic pathogens” (Bioorg Med Chem, 2010)
